Screens: PubChem BioAssay, several laboratories
Hits are enriched below; roughly 4.3% of the tested compounds scored in any of these assays.
SR-BI uptake up: activators of SR-BI mediated DiI-HDL uptake, primary screen, ldlA[mSR-BI] CHO cells, DiI fluorescence. hit rate 0.096% among 320,000. activation, % at 12.5 µM. 3 h; 100 = double the neutral-control signal;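 active means mean replicate activation of at least 60% and every replicate at or above 60%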;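 further: 0% = median plate neutral-control signal and 100% = twice that signal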
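Test system: SR-BI-overexpressing, LDLR-lacking CHO cells. Measured by: DiI fluorescence, bottom read. Medium: Ham's F12 with 0.5% BSA, HEPES 25 mM, pH 7.4. Timing: 3 h uptake period with compound, 37 °C.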
SMARCA2 act: SMARCA2 (BRM) function activators, primary screen, cell-based, luminescence, high throughput. activation, % at 9.1 µM. hit rate 1% among 370,000. MG213 cells, MMTV-luciferase reporter, dexamethasone, overnight; in the data active means activation above about 7.8%;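 further: 0% = vehicle wells and 100% = reference activator wells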
CR mimetic SO: reduction of superoxide in aged yeast, primary screen, HTS; hit rate 0.18% among 330,000; superoxide response (% of plate mean), % at 10 µM; S. cerevisiae aged cells, superoxide DHE fluorescence; stronger effect = lower value;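 active means superoxide response under a set limit, about three screen SD below normal, cut at about 65% in these data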;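 further: yeast aged for seven days with compound at 30 °C before DHE staining; 100% = average MFI of all compound-treated wells on the plate with controls excluded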
AHR activator: AHR activators, primary screen, cell-based, luminescence, luciferase reporter, human; AHR-responsive luciferase reporter cells; hit rate 2.5% among 320,000; activation, % at 5 µM; in the data active means activation above about 47%;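 further: 0% = vehicle wells and 100% = reference agonist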
Lipid droplet: inhibitors of hepatocyte lipid droplet formation, primary screen, imaging, high-throughput imaging, BODIPY stain; AML12 mouse hepatocytes, oleate lipid droplets; inhibition, % at 6.5 µM; hit rate 0.4% among 240,000; AID 1656, 2009;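 active means lipid droplet intensity inhibited by at least 50%, with more than 500 cells counted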
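Assay system: AML12 mouse liver cells | Compound: 6.5 µM single-point dosing | Schedule: Overnight exposure | Technique: Fluorescence imaging, 20x objective, two fields per well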
SR-BI DiI inh: inhibitors of SR-BI mediated HDL lipid uptake, primary screen, ldlA[mSR-BI] cells, fluorescence, single point; Scavenger receptor class B member 1 (Mus musculus), Q61009; ldlA[mSR-BI] CHO cells, DiI-HDL uptake fluorescence, 3 h; inhibition, % at 12.5 µM; hit rate 0.96% among 320,000;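 active means mean replicate inhibition of at least 70% and a set share of replicates each scoring 70 or more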;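 further: 0% = median of neutral control wells and 100% = median of positive control wells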
Target sequence (Q61009 whole entry, looked up): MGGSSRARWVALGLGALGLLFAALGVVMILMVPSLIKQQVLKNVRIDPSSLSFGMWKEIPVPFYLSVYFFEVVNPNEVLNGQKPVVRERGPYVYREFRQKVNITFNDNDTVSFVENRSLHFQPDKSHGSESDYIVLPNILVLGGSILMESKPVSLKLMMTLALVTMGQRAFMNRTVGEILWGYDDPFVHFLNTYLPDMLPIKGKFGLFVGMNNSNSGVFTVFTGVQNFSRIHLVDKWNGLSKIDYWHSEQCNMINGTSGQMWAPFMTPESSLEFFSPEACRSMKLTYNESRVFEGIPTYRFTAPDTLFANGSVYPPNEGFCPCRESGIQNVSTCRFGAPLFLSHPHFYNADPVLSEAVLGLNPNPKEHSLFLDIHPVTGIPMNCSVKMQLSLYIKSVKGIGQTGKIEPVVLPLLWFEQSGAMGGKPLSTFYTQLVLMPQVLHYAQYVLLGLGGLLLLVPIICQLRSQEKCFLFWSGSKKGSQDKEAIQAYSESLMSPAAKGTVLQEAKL
Starred values were filed as active, the others as inactive; . = not tested or not shown.

SMILES | SR-BI uptake up | SMARCA2 act | CR mimetic SO | AHR activator | Lipid droplet | SR-BI DiI inh
Cn1ncc2c(Nc3cccc(Cl)c3)nc(Nc3cccc(Cl)c3)nc21 | -33 | -1 | 108 | 29 | 1 | 33
C=CCN(C)CC#Cc1ccccc1C | . | -3 | . | . | . | .
COC(=O)[C@]12C[C@H](CC(=O)NCc3cccs3)C(=O)N(CCC3=CCCCC3)C1=C[C@H](C(C)C)O[C@@H]2C1CC1 | . | -6 | . | . | . | .
CCOc1ncccc1C(=O)Nc1ccc(F)c(Cl)c1 | 3 | 1 | 99 | 61* | 14 | -3
COc1ccc(-c2oc3ccccc3c2C#Cc2cncn2C)cc1 | -79 | 1 | 121 | 49* | . | 79*
CCOC(=O)CCCCCC(=O)Nc1ccc2c(c1)C(=O)N([C@H](C)CO)C[C@@H](C)[C@@H](CN(C)S(=O)(=O)c1ccc(C)cc1)OCCCC[C@H](C)O2 | . | -2 | . | . | . | .
COc1ccccc1/C=C/C(=O)c1cc(Br)ccc1OC(=O)c1ccco1 | -14 | 0 | 118 | 74* | . | 14
COC(=O)[C@@H]1C[C@H]2CC[C@H](O)C[C@H]2N1Cc1ccc(C)s1 | 60* | 1 | 96 | 2 | -2 | -60
O=S(=O)(Nc1c(O)ccc2ccccc12)c1ccccc1 | 9 | -1 | 106 | 54* | . | -9
Cc1ccc(C(NC(=O)C2CCCCC2)c2c(O)ccc3ccccc23)cc1 (configuration not stated) | -14 | -5 | 93 | 1 | 57* | 14
Cc1nc(-c2ccccc2)sc1C(=O)O | 28 | 2 | 96 | 1 | 1 | -28
Cc1ccc(OCc2ccc(C(=O)NN)o2)c([N+](=O)[O-])c1 | -13 | 4 | 82 | 97* | -23 | 13
Cc1ccc(-c2nc(SCC(=O)NCC3CCCO3)c(-c3ccccc3)[nH]2)cc1 (configuration not stated) | -58 | -2 | 90 | 70* | -2 | 58
C[C@@H](NC(=O)c1ccc(C#Cc2cccc(F)c2)cn1)C(C)(C)O | . | 1 | . | . | . | .
Cc1cccc(NC(=O)C2CCCN2S(=O)(=O)c2cccnc2)c1C (configuration not stated) | . | 0 | . | . | . | .
Cc1cccc(/C(N)=N/OC(=O)c2cccc3ccccc23)c1 | -45 | 0 | 109 | 73* | -26 | 45
Cn1c(O)c(C2=c3ccccc3=NC2=O)[nH]c1=S | 43 | 6 | 105 | 61* | 2 | -43
CCOc1ccccc1NC(=O)c1cc(Cl)ccc1NC(=O)c1ccco1 | -81 | -2 | 88 | 27 | -6 | 81*
O=C(Cn1nnc(-c2ccncc2)n1)Nc1ccc(Oc2ccccc2)cc1 | . | -5 | . | . | . | .
C[C@H](CO)N1C[C@H](C)[C@@H](CN(C)S(=O)(=O)c2ccc(F)cc2)Oc2cc(Br)ccc2S1(=O)=O | . | 3 | . | . | . | .
O=S(=O)(CC1NCc2cc(F)ccc21)NCc1ccc(F)cc1 (configuration not stated) | . | -1 | . | . | . | .
COc1cc(C(=O)Nc2ccc3c(c2)OCCO3)ccc1OC(F)F | -79 | 6 | 109 | 30 | . | 79*
CCCCOc1ccc(/C=C/C2=CC(C)(C)NC(=S)N2)cc1OCC | -89 | -4 | 91 | 16 | -15 | 89*
COc1cc(Nc2cc(C)n(-c3ccc(Cl)c(OC)c3)c(=O)c2)ccc1Cl | . | -4 | . | . | . | .
NNc1nc2ccc(F)cc2s1 | -15 | 2 | 86 | 77* | -1 | 15
SMILES | SR-BI uptake up | SMARCA2 act | CR mimetic SO | AHR activator | Lipid droplet | SR-BI DiI inh
CCOc1cccc(C(=O)Nc2nc(-c3ccc(S(=O)(=O)N4CCOCC4)cc3)cs2)c1 | -79 | 0 | 98 | -3 | -5 | 79*
COc1ccc(C)cc1-n1nnnc1SCc1nc(N)nc(N(C)C)n1 | . | -4 | . | . | . | .
O=c1c2ccccc2nnn1-c1ccc(Br)cc1 | 0 | 3 | 106 | 117* | 2 | 0
COC(=O)c1c(C)[nH]c(/C=N/Nc2ccccc2)c1C | -26 | 15* | 104 | 10 | -9 | 26
Cc1ccc(NC(=O)C2CCN(c3ncccn3)CC2)cc1C | . | -1 | . | . | . | .
C[C@H](O)[C@@H]1C(=O)N2CCc3c([nH]c4cccc(-c5ccccc5)c34)[C@@H]2C[C@@H]1N(C)C(=O)OCc1ccccc1 | . | 0 | . | . | . | .
CCCc1cc(=O)oc2cc(OCC(=O)N3CCN(C(=O)C4COc5ccccc5O4)CC3)ccc12 (configuration not stated) | -87 | -2 | 101 | 2 | -12 | 87*
CCOc1cc(C(=O)Nc2cccnc2)cc(OCC)c1OCC | -37 | 0 | 105 | 73* | -11 | 37
O=C(c1ccccc1Cl)c1c(O)c2ccccc2oc1=O | 10 | -4 | 102 | 55* | . | -10
COc1ccc(CCC(=O)Nc2cc([N+](=O)[O-])ccc2OC)cc1 | -74 | 0 | 97 | 12 | 7 | 74*
CC(C)(C)OC(=O)N1CCC[C@@H]1C(=O)N1CCC[C@@H]1C(=O)NCc1ccccc1 | . | -3 | . | . | . | .
OC(c1cc(C(F)(F)F)nc2c(Cl)cc(Cl)cc12)C1CCCCN1 (configuration not stated) | 66* | -2 | 101 | 1 | 3 | -66
O=C(Nc1cccc(Cl)c1)Nc1nc(-c2ccccc2)cs1 | -76 | -3 | 108 | 17 | 16 | 76*
Cc1cc2c(cc1S(=O)(=O)Nc1ccc(F)cc1)n(C)c(=O)c(=O)n2C | 8 | 6 | 112 | 7 | 40 | -8
O=C(Cc1ccccc1[N+](=O)[O-])Nc1ccc2c(c1)OCO2 | 1 | 0 | 107 | 61* | -15 | -1
CCC(=O)Nc1ccc(-c2ccc(NC(=O)CC)c(OC)c2)cc1OC | -83 | -5 | 101 | 3 | 4 | 83*
COc1ccc(F)cc1-c1cc(C(C)=O)c2n(c1=O)CCC2 | . | -2 | . | . | . | .
Nn1c(SCC(=O)Nc2ccccc2F)nnc1C1CCCCC1 | 8 | -2 | 111 | 1 | 2 | -8
COc1ccc(Nc2cc(C(=O)NC3CCCC3)c3ccccc3n2)c(OC)c1 | -88 | -1 | 86 | 5 | 26 | 88*
COc1ccc(C2CC(=O)C(c3ccc(Cl)c(Cl)c3)=CN2Cc2ccccc2)cc1 (configuration not stated) | . | -6 | . | . | . | .
COC(=O)c1cc2c(-c3ccccc3)cc3ccccn3c-2c1C(=O)OC | -85 | 0 | 109 | 11 | . | 85*
CCOc1nc(C)nc(NC(=O)NS(=O)(=O)c2ccccc2Cl)n1 | 61* | -2 | 94 | 2 | . | -61
COc1ccc(C(=O)N/N=C/c2ccc(OC)c(CN3CCN(c4ccc(F)cc4)CC3)c2)cc1 | 29 | -3 | 96 | 3 | 25 | -29
Cc1ccccc1-c1cc(-c2ccccc2O)on1 | -11 | 8 | 94 | 73* | . | 11
CCCCCCCCNS(=O)(=O)/C=C/c1ccccc1CNC(=O)OC(C)(C)C | . | -5 | . | . | . | .
O=C(NC1CCC1)c1ccc(C#Cc2cccc(F)c2)nc1 | . | 4 | . | . | . | .
